Consider 13 compounds from ChEMBL document CHEMBL1126137, “Structure-function studies in a series of carboxyl-terminal octapeptide analogues of anaphylatoxin C5a” (J Med Chem, 1992).

Where a SMILES comes first, the peptide text is derived from it. [ ]: non-standard residue; d: D form. Cha = N[C@@H](CC1CCCCC1)C(=O)O; Nle = CCCC[C@H](N)C(=O)O A value given as a limit tells only on which side of the number the result lay.

Experiment [1] deals with T1, C5a anaphylatoxin chemotactic receptor 1 (Homo sapiens, UniProt P21730).
T1 sequence (P21730 whole entry): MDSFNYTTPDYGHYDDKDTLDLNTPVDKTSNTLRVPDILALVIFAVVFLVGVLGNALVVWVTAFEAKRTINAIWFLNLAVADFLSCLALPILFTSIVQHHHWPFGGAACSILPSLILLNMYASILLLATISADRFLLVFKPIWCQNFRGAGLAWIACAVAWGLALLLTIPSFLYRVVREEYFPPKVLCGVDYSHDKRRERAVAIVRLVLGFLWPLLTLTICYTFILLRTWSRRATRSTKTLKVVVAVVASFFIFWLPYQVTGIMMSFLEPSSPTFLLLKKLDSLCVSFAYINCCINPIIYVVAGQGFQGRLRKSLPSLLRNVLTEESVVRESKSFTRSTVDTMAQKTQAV
As to the kind of experiment: Ability to inhibit the binding of […] to polymorphonuclear leukocyte (PMNL) membrane receptor. Put shortly: (§1)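 Competition for radioiodinated C5a binding to human PMNL membranes, isolated by nitrogen cavitation and Percoll gradient. Tracer made by glucose oxidase-lactoperoxidase iodination and affinity-purified. Buffered balanced salts (pH 7.0), 0.25% gelatin, protease inhibitors, 50–250 pM 125I-C5a, 5–20 μg/mL membranes. 60 min, ambient temperature, filtration. IC50 from linear regression; Ki by Cheng–Prusoff. Single-point lines give percent inhibition at 1 mM peptide.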

A short description of experiment [2]: Compound was evaluated for its ability to stimulate polymorphonuclear leukocyte (PMNL) chemokinetic migration. Format: functional, Homo sapiens. Put shortly: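 Human blood PMNL from density-gradient centrifugation, with hypotonic red-cell lysis and three washes. Cells at 2×10^8/mL in 0.3% agarose, set as 1-μL droplets, chilled 10 min on ice, then overlaid with buffer ± stimulus. Buffer: Earle's salts, 20 mM HEPES pH 7.0, 0.25% gelatin. Run 2 h at 37 °C. Migration from droplet edge, minus buffer control, as % of peak rC5a response. Dose-response dosing.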

Experiment [3] concerns the target T2, C5a anaphylatoxin chemotactic receptor 1 (Homo sapiens) (UniProt P21730).
T2 sequence (whole entry): T1 sequence (P21730 whole entry)
As to the kind of experiment: Compound was evaluated for its ability to inhibit the binding of […] to polymorphonuclear leukocyte (PMNL) membrane receptor at 1 mM concentration. The essentials:
as §1

What is called Ki is the equilibrium dissociation constant of an inhibitor or competing ligand from its target. Low readings indicate higher affinity, high ones lower affinity. In experiment [1], `CCCC[C@H](NC(=O)[C@H](CCCC)NC(=O)[C@H](CCCC)NC(=O)[C@H](CC(=O)O)NC(=O)[C@H](CCCCN)NC(=O)[C@H](Cc1c[nH]cn1)NC(C)=O)C(=O)NCC(=O)N[C@@H](CCCN=C(N)N)C(=O)O` (Ac-HKD[Nle][Nle][Nle]GR-OH) came in with a Ki of 210 µM.

Compound `CCC[C@H](NC(=O)[C@H](CC1CCCCC1)NC(=O)[C@H](CC1CCCCC1)NC(=O)[C@H](CC(=O)O)NC(=O)[C@H](CCCCN)NC(=O)[C@H](Cc1c[nH]cn1)NC(C)=O)C(=O)N[C@H](C)C(=O)N[C@@H](CCCN=C(N)N)C(=O)O` registered a Ki in experiment [1] of 5.3 µM. In addition, the Efficacy in experiment [2] amounted to 55%.

On to `CC(=O)N[C@@H](Cc1c[nH]cn1)C(=O)NC(CCCCN)C(=O)N[C@@H](CC(=O)O)C(=O)NC(CC1CCCCC1)C(=O)N[C@H](CC1CCCCC1)C(=O)N[C@@H](CC(C)C)C(=O)N[C@H](C)C(=O)N[C@@H](CCCN=C(N)N)C(=O)O` (single isomer, unassigned), for which the Ki in experiment [1] came to 600 µM. In experiment [2], the Efficacy is recorded as 71%.

Turning to `CC(=O)N[C@@H](Cc1c[nH]cn1)C(=O)N[C@@H](CCCCN)C(=O)N[C@@H](CC(=O)O)C(=O)N[C@@H](CC1CCCCC1)C(=O)N[C@@H](CC1CCCCC1)C(=O)N[C@@H](CC1CCCCC1)C(=O)N[C@H](C)C(=O)N[C@@H](CCCN=C(N)N)C(=O)O`, in experiment [1], affinity was put at a Ki of 10 µM. In experiment [2], the Efficacy turned out to be 67%.

In experiment [2], Ac-HKDMQLGR-OH had an Efficacy of 107%.

In experiment [1], `CC[C@H](C)[C@H](NC(=O)[C@H](CC1CCCCC1)NC(=O)[C@H](CC1CCCCC1)NC(=O)[C@H](CC(=O)O)NC(=O)[C@H](CCCCN)NC(=O)[C@H](Cc1c[nH]cn1)NC(C)=O)C(=O)N[C@H](C)C(=O)N[C@@H](CCCN=C(N)N)C(=O)O` yielded an inhibition constant (Ki) of 2 µM. In experiment [2], this compound yielded an Efficacy of 56%.

As a reminder, the inhibition is the change of the read-out against control, counted positive when it falls. Higher therefore signals strong suppression. The compound `CC(=O)N[C@@H](Cc1c[nH]cn1)C(=O)N[C@@H](CCCCN)C(=O)N[C@@H](CC(=O)O)C(=O)N[C@@H](CC1CCCCC1)C(=O)N[C@H](CC1CCCCC1)C(=O)N[C@@H](CC(C)C)C(=O)N[C@H](C)C(=O)N[C@@H](CCCN=C(N)N)C(=O)O` displayed an inhibition in experiment [3] of 26%.

Turning to `CC(=O)N[C@@H](Cc1c[nH]cn1)C(=O)N[C@@H](CCCCN)C(=O)N[C@@H](CC(=O)O)C(=O)N[C@@H](CC1CCCCC1)C(=O)N[C@@H](CC1CCCCC1)C(=O)N[C@H](C(=O)N[C@H](C)C(=O)N[C@@H](CCCN=C(N)N)C(=O)O)C(C)C`, the affinity in experiment [1], expressed as Ki, was 1.6 µM. Besides, the Efficacy in experiment [2] turned out to be 60%.

`CSCC[C@H](NC(=O)[C@H](CC(=O)O)NC(=O)[C@H](CCCCN)NC(=O)[C@H](Cc1c[nH]cn1)NC(C)=O)C(=O)N[C@@H](CCC(N)=O)C(=O)N[C@@H](CC1CCCCC1)C(=O)NCC(=O)N[C@@H](CCCN=C(N)N)C(=O)O` (Ac-HKDMQ[Cha]GR-OH) yielded an inhibition in experiment [3] of 30%.

As to `CC(=O)N[C@@H](Cc1c[nH]cn1)C(=O)N[C@@H](CCCCN)C(=O)N[C@@H](CC(=O)O)C(=O)N[C@@H](CC1CCCCC1)C(=O)N[C@@H](CC1CCCCC1)C(=O)N[C@@H](CC(C)C)C(=O)N[C@H](C)C(=O)N[C@@H](CCCN=C(N)N)C(=O)O`, in experiment [1], the Ki stood at 2.9 µM. For the same compound, in experiment [2], the Efficacy is recorded as 57%.

As to `CC(=O)N[C@@H](Cc1c[nH]cn1)C(=O)N[C@@H](CCCCN)C(=O)N[C@@H](CC(=O)O)C(=O)N[C@@H](Cc1ccccc1)C(=O)N[C@@H](Cc1ccccc1)C(=O)N[C@@H](Cc1ccccc1)C(=O)N[C@H](C)C(=O)N[C@@H](CCCN=C(N)N)C(=O)O`, the affinity in experiment [1], expressed as Ki, was 750 µM. The same compound returned an Efficacy in experiment [2] of 109%.

Turning to `CC(=O)N[C@@H](Cc1c[nH]cn1)C(=O)N[C@@H](CCCCN)C(=O)N[C@@H](CC(=O)O)C(=O)N[C@@H](Cc1ccc(O)cc1)C(=O)N[C@@H](Cc1ccc(O)cc1)C(=O)N[C@@H](Cc1ccc(O)cc1)C(=O)N[C@H](C)C(=O)N[C@@H](CCCN=C(N)N)C(=O)O`, the inhibition in experiment [3] is below 20%.

Consider `CC(=O)N[C@@H](Cc1c[nH]cn1)C(=O)N[C@@H](CCCCN)C(=O)N[C@@H](CC(=O)O)C(=O)N[C@@H](CC1CCCCC1)C(=O)N[C@@H](CC1CCCCC1)C(=O)N[C@@H](CC1CCCCC1)C(=O)NCC(=O)N[C@@H](CCCN=C(N)N)C(=O)O` (Ac-HKD[Cha][Cha][Cha]GR-OH), for which, in experiment [1], the Ki was 25 µM. In addition, in experiment [2], the Efficacy was determined as 75%.
